This is a sample that favours compounds with a hit; in the whole collection about 3.5% have one here.
MrgX1 ag – activates human MrgX1 receptor signaling | AID 588627 | MrgX1-HEK293 cells, Fluo-4 calcium fluorescence, agonist mode; active compounds read high | 310,000 compounds, 0.44% hits | B-score at 10 µM;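 active = calcium response B-score plate-corrected fluorescence ratio at least 3 library SD, with starting fluorescence B-score inside 5 SD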
Target sequence (Q96LB2 whole entry, looked up): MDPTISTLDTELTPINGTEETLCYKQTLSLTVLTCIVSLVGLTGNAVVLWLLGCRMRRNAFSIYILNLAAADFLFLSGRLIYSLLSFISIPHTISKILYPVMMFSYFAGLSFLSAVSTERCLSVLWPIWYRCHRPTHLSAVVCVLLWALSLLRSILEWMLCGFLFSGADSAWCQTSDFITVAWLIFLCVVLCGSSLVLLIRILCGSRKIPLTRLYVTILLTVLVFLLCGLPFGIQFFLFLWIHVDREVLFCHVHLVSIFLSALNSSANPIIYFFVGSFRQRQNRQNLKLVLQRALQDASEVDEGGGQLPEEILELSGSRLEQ
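Test system: Stable human MrgX1 HEK293 cell line | Schedule: Overnight plating before 1 h dye loading | Read-out basis: Baseline-normalised fluorescence change ratio, B-scored | Detection: Kinetic calcium dye fluorescence, Fluo-4 NW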
MrgX1 allo act – allosterically activates human MrgX1 receptor signaling. Q96LB2. MrgX1-HEK293, Fluo-4 calcium flux, FDSS; active compounds read high. B-score at 10 µM. 310,000 compounds, 0.63% hits;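 active = plate-corrected calcium response at least 3 library SD above typical, normal starting fluorescence, not activating the receptor alone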;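 note: compound read alongside a low EC10 to EC30 dose of BAM8-22 agonist; peak minus trough fluorescence over baseline measured at the second addition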
MrgX1 antag – antagonists of human MrgX1 receptor; 310,000 compounds, 1.3% hits; B-score at 10 µM; MRGX1-HEK293 calcium flux, Fluo-4, BAM8-22 antagonism; active compounds read low; Q96LB2;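 active = calcium-response B-score plate-corrected more than 3 library SD below zero, starting fluorescence within 5 deviations, no agonist response on first addition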;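 note: peak minus trough fluorescence over baseline after final BAM8-22 challenge near maximal dose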
RGS4 act – RGS4 potentiation or activation. HEK293 M3R/inducible RGS4, carbachol calcium flux Fluo4; active compounds read low. B-score at 10 µM. 310,000 compounds, 0.92% hits;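 active = B-score of the integrated calcium signal more than 4 SD below the library mean, with starting fluorescence not abnormally high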;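 note: negative B-score means reduced calcium response which marks RGS4 activation or potentiation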
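Material: Inducible-RGS4 HEK293 cells carrying M3 receptor; also added: carbachol at ECmax as muscarinic agonist stimulus; incubation: compound preincubation 20 min at room temperature before agonist; signal: Fluo4-AM (2 µM) calcium-flux fluorescence, kinetic read; measure: integrated calcium ratio converted to B score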
RGS4 inh – inhibitors of human RGS4; 310,000 compounds, 0.45% hits; B-score at 10 µM; HEK293 M3R/RGS4 inducible, Fluo-4 calcium flux; active compounds read high; triggered by carbachol at its EC20; P49798;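 active = B-score, a plate-corrected calcium signal, over three deviations above library mean, with baseline fluorescence within five deviations of library mean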;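 note: RGS4 expression induced by doxycycline in cells with stable M3 receptor; B-score is computed from the integrated fluorescence ratio over baseline after carbachol; higher B-score means a larger calcium signal and so more RGS4 inhibition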
Target sequence (P49798 whole entry, looked up): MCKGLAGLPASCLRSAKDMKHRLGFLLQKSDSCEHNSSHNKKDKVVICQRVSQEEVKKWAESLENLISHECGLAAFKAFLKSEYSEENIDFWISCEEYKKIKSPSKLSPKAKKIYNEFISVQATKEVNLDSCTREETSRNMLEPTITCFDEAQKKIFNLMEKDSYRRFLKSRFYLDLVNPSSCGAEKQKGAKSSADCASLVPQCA
Large screens that a line does not name were inactive.

C#CCOCCOCCOCCNc1nc(N2CCN(C(=O)CCCCCCCCCCNC(=O)[C@H](CO)n3cc(CCCCCN)nn3)CC2)nc(N2CCN(C(=O)CCCCCCCCCCNC(=O)[C@H](CCCN=C(N)N)n3cc(C[C@@H](C)CC)nn3)CC2)n1	MrgX1 ag 70 (no result: RGS4 act, RGS4 inh)
COC(=O)CCC(=O)Nc1sc(Cc2ccccc2)c(C)c1C(N)=O	none
O=C(NC(Cc1ccccc1)C(=O)Oc1ccc2c(C(F)(F)F)cc(=O)oc2c1)OCc1ccccc1 (stereo not given)	MrgX1 allo act 8.4
N#Cc1c(-c2ccccc2)cc(-c2ccc(O)cc2)nc1N	none
O=C(/C=C/c1ccoc1)c1ccccc1O	none
O=C(Nc1ccncc1)c1ccc(Cl)c(S(=O)(=O)N2CCCCC2)c1	none
COc1cc(S(=O)(=O)Nc2ccc(C)cc2)ccc1N=Cc1c(C)[nH]n(-c2ccc(C)cc2)c1=O	none
Cc1ccc2oc(C(Cl)(Cl)Cl)cc(=O)c2c1	none
N=c1sccn1CC(=O)Nc1ccc(SC(F)F)cc1	none
CC(C)(C)OC(=O)NCCCC1=CC2=CC(=O)C(C)(OC(=O)c3ccc(Cl)nc3)C(=O)C2=CO1 (stereo not given)	MrgX1 antag -5.01
O=C(Nc1nnc(C2=COCCO2)o1)c1cccc([N+](=O)[O-])c1	none
C/C(=N\N(Cc1ccccc1)c1ccccc1)c1ccncc1	RGS4 act -9.2
CC1CC(C)CN(C(=O)c2ccccc2Nc2ccc(SC(F)F)cc2)C1 (stereo not given)	RGS4 act -7.37
CCC(=O)NNC(=O)c1cc(COc2cc(Cl)cc(Cl)c2)on1	none
O=C(Nc1cccc(C(=O)O)c1)/C(=C\c1ccccc1)NC(=O)c1cccc2ccccc12	none
COc1ccc(/C=N/NC(=O)CCn2cnc(-c3ccccc3)c2-c2ccccc2)cc1OC	MrgX1 antag -5.6
Nc1c(C(=O)N/N=C/c2cccnc2)oc2nc(-c3ccccc3)cc(-c3ccco3)c12	MrgX1 antag -6.2, RGS4 act -8.9
Cc1cc(N2CCN(c3ccccc3)CC2)n2cc(-c3ccccc3)nc2n1	none
COc1cc2ccccc2cc1-c1nnc(COc2ccccc2)o1	none
C=CCOc1ccc(/C=C/C(=O)OCC(=O)N2CCCc3ccccc32)cc1	MrgX1 antag -9.46
O=C(Oc1ccc(C(=S)N2CCOCC2)cc1)c1ccccc1F	none
CC(C)N1CCNCC1	none
Cc1c(CCOC(=O)CC23CC4CC(CC(C4)C2)C3)sc[n+]1Cc1ccccc1	RGS4 act -7.7
CCOc1ccc(-c2ccc(SCC(=O)NC3CCCCC3)nn2)cc1	none
COC(=O)c1cc2occc2n1Cc1nc(-c2ccc(Cl)cc2)oc1C	RGS4 act -7.16
CC(=O)c1ccc([N+](=O)[O-])c(CS(=O)(=O)c2ccc(Cl)cc2)c1	none
O=C(N=C1c2ccccc2CN1c1ccc(F)c(Cl)c1)c1cccnc1Cl	none
Cc1ccc(-n2c(C)cc(/C=c3/sc4nc5ccccc5n4c3=O)c2C)cc1	none
CCn1c(C)nnc1SCC(=O)Nc1ccc(Cl)cc1	none
N#C/C(=C\c1ccc[nH]1)C(=O)NCC1CCCO1 (stereo not given)	MrgX1 allo act 7.8
O=C(N/N=C/c1ccc[nH]1)c1ccc(COc2cccc3cccnc23)cc1	MrgX1 allo act 7.8, MrgX1 antag -7.2
COc1ccccc1OCCCCN1CCN(C(c2ccccc2)c2ccccc2)CC1	RGS4 act -8.11
CCOC(=O)C1(Cc2ccccc2C)CCCN(C(=O)c2ccccn2)C1 (stereo not given)	none
Cc1ccc(OCCn2ccnc2)c([N+](=O)[O-])c1	MrgX1 allo act 11
Cc1ccc(/C=C2\Oc3c(ccc(O)c3CN3CCN(CCO)CC3)C2=O)cc1	RGS4 act -9.98
CN1CCN(C2=C(NS(=O)(=O)c3cccs3)C(=O)c3ccccc3C2=O)CC1	none
COc1ccc([C@@H]2[C@@H]3C(=O)N(C(C)(C)C)C(=O)[C@@H]3[C@]3(Cc4ccc(Cl)cc4)C(=O)N(c4ccc(C)cc4)C(=O)N23)cc1	none
O=[N+]([O-])c1cc([N+](=O)[O-])c(Oc2c(F)ccc(F)c2F)cc1NN1CCCCC1	RGS4 act -7.17
CC(=O)Nc1ccc2c(c1)c1ccccc1n2C(C)=O	none
O=C(/C=C/c1cccc(Br)c1)NCC1CCCCC1	MrgX1 antag -6.98
CCOc1cc(/C=C2\C(=N)N3N=CSC3=NC2=O)ccc1OS(=O)(=O)c1ccccc1	MrgX1 ag 57
COc1ccc(CCNC(=O)c2cc(C(=O)c3cc(C)ccc3O)cn(CCc3ccc(OC)cc3)c2=O)cc1	RGS4 act -8.7
Clc1cccc(Cl)c1/C=C/c1nc2ccccc2[nH]1	MrgX1 allo act 7.7
O=C(O)Cc1cn(Cc2cccc(Cl)c2)c2ccccc12	none
Cc1ccc(C(=O)Nc2ccc(S(=O)(=O)N3CCc4ccccc4C3)cc2)o1	none
COc1ccc(/C=C2/SC(=S)N(NS(=O)(=O)c3ccc(C)cc3)C2=O)cc1	MrgX1 antag -5.2, RGS4 act -8.4
O=C(Nc1ccc2c(c1)OCO2)c1n[nH]c(=O)c2ccccc12	none
COc1ccc(CNCCc2ccc(Cl)cc2)cc1OCc1ccccc1	MrgX1 antag -5.8
COc1ccc(C(=O)N=S2CCN(C(=O)c3ccc(Cl)cc3)CC2)cc1	none
Cc1ccc(C)c(S(=O)(=O)N2CCCC2CNC(=O)C(=O)NCc2ccccc2C)c1 (stereo not given)	none
COc1ccc(N2CCN(C(=O)Cc3csc(NC(=O)Nc4ccccc4OC)n3)CC2)cc1	none
O=c1[nH]c(S)c(/C=C2\C=Nc3ccccc32)s1	MrgX1 antag -5.4
Cc1ccc(SCCNC(=O)c2ccc(C)c([N+](=O)[O-])c2)cc1	RGS4 act -7
O=C(COC(=O)Cc1ccc(S(=O)(=O)N2CCOCC2)s1)NCc1ccc(Cl)cc1	none
CCCN(CCC)CCNC(=O)c1cc2c(-c3ccc(Cl)cc3)nn(C)c2s1	RGS4 act -7.16
CN(C)c1ccc(/C=C/C(=O)c2cc(Cl)ccc2O)cc1	MrgX1 antag -6.84
CC(C)CN(C(=O)c1nn(C)c(=O)c2ccccc12)c1nc2ccccc2s1	MrgX1 allo act 7
CC(C)(Oc1ccc(Cl)cc1)C(=O)NC1CCN(Cc2ccccc2)CC1	RGS4 act -7
